Measurements: article PMC9176367 (Journal of medicinal chemistry, 2022)

Assays:
[1] = tested on: MRGPRX1; conditions: cited from earlier work
[2] = biological target: T1, human MRGPRX1 (Homo sapiens, UniProt Q96LB2); format: cell-based; conditions: MRGPRX1 PAM potency
Method in brief: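 Stable human MRGPRX1 HEK293 cells seeded at 25,000/well and grown 2 days. Loaded with 2 μM Fluo-4 AM plus 1% Trypan Red in HBSS for 50 min at 37°C, then 10 min at room temperature. Serial HBSS dilutions of test compound added with EC20 BAM8–22; FLIPR read for 2 min as max–min fluorescence. […] Mean ± SEM, ≥3 experiments in quadruplicate.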

[3] = biological target: T2, MRGPRX2 (Homo sapiens, UniProt Q96LB1); format: cell-based
T2 sequence (Q96LB1 1-330): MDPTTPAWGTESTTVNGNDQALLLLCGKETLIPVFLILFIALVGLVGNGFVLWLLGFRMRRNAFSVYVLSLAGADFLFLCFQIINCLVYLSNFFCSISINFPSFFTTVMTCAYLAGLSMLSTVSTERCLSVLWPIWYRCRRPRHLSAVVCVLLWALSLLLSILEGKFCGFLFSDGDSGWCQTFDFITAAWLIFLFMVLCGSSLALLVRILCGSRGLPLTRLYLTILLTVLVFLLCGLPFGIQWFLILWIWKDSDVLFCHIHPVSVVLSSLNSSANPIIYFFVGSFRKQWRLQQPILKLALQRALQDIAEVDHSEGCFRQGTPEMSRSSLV

[4] = tested on: naïve MRGPRX1 mice; assay: Rotarod test in naïve MRGPRX1 mice; format: in vivo; conditions: 100 mg/kg, po, vs vehicle-treated group and pre-treatment values
[5] = tested on: humanized MRGPRX1 mice; format: in vivo; conditions: 100 mg/kg oral, 0–1 hour post-drug
[6] = tested on: panel of 44 selected targets (Eurofins Cerep SafetyScreen 44); assay: Off-target panel of 44 selected targets; conditions: at 10 μM
[7] = tested on: humanized MRGPRX1 mice; assay: Sciatic nerve chronic constriction injury; format: in vivo; conditions: 100 mg/kg, po
Method in brief: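 Humanized MRGPRX1 mice of both sexes (2–3 months, 20–30 g) under 2% isoflurane; left sciatic nerve loosely ligated with three sutures proximal to the branching point. Test compound given at 100 mg/kg po, vehicle as control. Hargreaves heat paw withdrawal latency measured before and after dosing on days 12 and 26 post-CCI (n=4–5/group). Two-way mixed-model ANOVA with Bonferroni; mean + SD.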

[8] = In vivo pharmacokinetics in mice after oral administration; conditions: for Kp: male, CD-1, mouse, po, 100 mg/kg, Tissue-to-plasma ratio (by AUC)
Method in brief: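 Male CD1 mice (25–30 g, n=3) dosed by oral gavage at 100 mg/kg in 5% dimethylacetamide/10% Cremophor EL/10% Tween80/25% PEG400/50% water. Killed at 0.25–6 h; cardiac blood taken to plasma, spinal cord and brain flash-frozen. Acetonitrile extraction with losartan internal standard, then LC/MS/MS. Calibration 0.01–10 nmol/mL in naïve matrix, 1/x-weighted linear regression.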

[9] = tested on: naïve MRGPRX1 mice; assay: Open field test in naïve MRGPRX1 mice; format: in vivo; conditions: 100 mg/kg, po, compared to pre-drug
[10] = biological target: T1, human MRGPRX1; assay: MRGPRX1 intrinsic agonist activity in the absence of BAM8–22; format: cell-based; conditions: at concentrations up to 100 μM in the absence of BAM8–22
Method in brief: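 Same stable human MRGPRX1 HEK293 FLIPR format: 25,000 cells/well for 2 days, then 2 μM Fluo-4 AM with 1% Trypan Red in HBSS for 50 min at 37°C and 10 min at room temperature. Serially diluted test compound added in HBSS alone, with HBSS as negative control and BAM8–22 as positive control. Max–min fluorescence recorded over 2 min.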

[11] = biological target: hERG channel (Homo sapiens, UniProt Q12809); assay: hERG channel in Eurofins Cerep SafetyScreen 44; conditions: at 10 μM
[12] = Metabolite identification in human liver microsomes; format: in vitro ADME; conditions: 60 min
[13] = tested on: MRGPRX1; conditions: NIH MLPCN; cited from earlier work
[14] = spinal cord, 100 mg/kg po (table)

T1 sequence (Q96LB2 whole entry): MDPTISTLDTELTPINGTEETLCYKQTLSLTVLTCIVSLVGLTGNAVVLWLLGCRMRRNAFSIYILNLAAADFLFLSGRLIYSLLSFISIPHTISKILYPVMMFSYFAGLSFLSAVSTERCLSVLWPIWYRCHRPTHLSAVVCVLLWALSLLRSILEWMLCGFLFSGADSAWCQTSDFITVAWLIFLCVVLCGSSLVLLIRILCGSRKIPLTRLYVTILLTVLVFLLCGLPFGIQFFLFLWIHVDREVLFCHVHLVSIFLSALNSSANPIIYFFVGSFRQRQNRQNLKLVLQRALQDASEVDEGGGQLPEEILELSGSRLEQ
hERG channel, sequence (Q12809 whole entry): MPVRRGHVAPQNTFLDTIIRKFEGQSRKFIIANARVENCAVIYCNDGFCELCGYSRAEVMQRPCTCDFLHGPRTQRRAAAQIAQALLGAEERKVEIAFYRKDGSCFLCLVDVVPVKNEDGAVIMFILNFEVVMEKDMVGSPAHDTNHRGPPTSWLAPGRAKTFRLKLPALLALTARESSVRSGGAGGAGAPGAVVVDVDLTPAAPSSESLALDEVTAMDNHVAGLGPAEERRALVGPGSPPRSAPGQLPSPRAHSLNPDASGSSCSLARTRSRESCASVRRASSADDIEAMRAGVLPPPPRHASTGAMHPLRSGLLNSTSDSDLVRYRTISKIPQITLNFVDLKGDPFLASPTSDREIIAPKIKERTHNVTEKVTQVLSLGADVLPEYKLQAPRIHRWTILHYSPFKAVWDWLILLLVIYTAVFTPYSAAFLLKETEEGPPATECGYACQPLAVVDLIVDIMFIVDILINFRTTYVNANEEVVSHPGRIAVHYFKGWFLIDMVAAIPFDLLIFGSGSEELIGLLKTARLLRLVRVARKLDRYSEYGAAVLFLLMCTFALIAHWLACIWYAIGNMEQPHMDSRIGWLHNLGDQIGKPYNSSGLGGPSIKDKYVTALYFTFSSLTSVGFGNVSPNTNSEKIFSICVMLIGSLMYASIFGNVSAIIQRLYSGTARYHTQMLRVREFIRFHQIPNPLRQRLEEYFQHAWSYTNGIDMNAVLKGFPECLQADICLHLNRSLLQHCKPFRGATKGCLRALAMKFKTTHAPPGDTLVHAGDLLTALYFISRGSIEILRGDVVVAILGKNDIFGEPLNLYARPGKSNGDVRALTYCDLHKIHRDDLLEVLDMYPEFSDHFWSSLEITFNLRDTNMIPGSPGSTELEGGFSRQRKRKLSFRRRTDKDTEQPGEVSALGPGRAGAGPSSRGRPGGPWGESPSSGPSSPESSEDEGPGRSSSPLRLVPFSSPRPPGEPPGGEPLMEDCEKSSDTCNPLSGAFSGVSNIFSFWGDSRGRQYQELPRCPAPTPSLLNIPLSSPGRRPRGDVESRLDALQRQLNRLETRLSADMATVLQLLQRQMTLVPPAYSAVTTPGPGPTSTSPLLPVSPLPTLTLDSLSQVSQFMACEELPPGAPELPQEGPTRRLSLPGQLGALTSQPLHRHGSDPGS

In the case of `CCOc1ccccc1NC(=O)c1ccccc1NS(=O)(=O)C1CC1` [ML382, 2-[(Cyclopropylsulfonyl)amino]-N-(2-ethoxyphenyl)benzamide], the “pain hypersensitivity after injury” value ([1]; intrathecal injection) is listed as “inhibit pain hypersensitivity after injury” and the itch side effects ([1]; systemic administration) is listed as “did not elicit itch side effects”.
In the case of `Cc1sc2ncnc(Oc3ccccc3)c2c1C` [Compound 1c, 5,6-Dimethyl-4-phenoxythieno[2,3-d]pyrimidine], the “fold loss in potency compared to 1b” value [2] is reported as 4 fold.
For `CC(C)(C)c1sc2ncnc(Oc3ccccc3OC(F)(F)F)c2c1-c1ccc(Cl)c(Cl)c1` [Compound 1t, 6-tert-butyl-5-(3,4-dichlorophenyl)-4-(2-(trifluoromethoxy)phenoxy)thieno[2,3-d]pyrimidine], the “selectivity for MRGPRX1 over MRGPRX2” value [3] was “at least 50 fold”, the “MRGPRX2 PAM activity” value ([3]; at 5 μM, in presence of EC20 concentration of C48/80) was “no MRGPRX2 PAM activity” and the “performance on the rotarod test” value [4] was “no difference in performance on the rotarod test”. For the same compound, the “itch side effects (spontaneous scratch bouts)” value [5] was “lack of spontaneous scratch bouts”, the overt adverse effects ([5]; compared to vehicle) was “no overt adverse effects” and the “inhibition of 5 of the 44 targets” value [6] was 50−64%. The “ipsilateral paw withdrawal latency (PWL) to radiant heat” value ([7]; 1 and 2 hours post-drug on day 12 post-injury) was “significantly increased ipsilateral PWLs from pre-drug level”, the “ipsilateral paw withdrawal latency (PWL) to radiant heat” value ([7]; 2 hours post-drug on day 26 post-injury) was “significantly increased ipsilateral PWLs from pre-drug level” and the “contralateral hind paw PWL” value ([7]; after drug treatment) was “no significant change of PWLs”. For the same compound, the “Cmax in the spinal cord relative to the EC50 value” ([8]; 100 mg/kg po) was “more than 40 fold”, the Cmax ([8]; brain, 100 mg/kg po) was 0.82 ± 0.05 nmol·h/g and the Kp ([8]; brain/plasma, brain, 100 mg/kg po) was 0.022. For the same compound, the Kp ([8]; spinal cord/plasma, spinal cord, 100 mg/kg po) was 0.127, the AUC0-last [8, 14] was 13.79 ± 0.14 nmol·h/g and the Cmax [8, 14] was 4.60 ± 0.60 nmol·h/g. For the same compound, the “exploratory performance in the open field test” value [9] was “neither compound 1t (100 mg/kg, po) nor vehicle significantly impaired exploratory performance”, the intrinsic agonist activity [10] was “no intrinsic agonist activity” and the “inhibition of hERG channel” value [11] was “more than 50%”.
With `Cc1sc2ncnc(Oc3ccccc3F)c2c1C` [Compound 1f, 4-(2-Fluorophenoxy)-5,6-dimethylthieno[2,3-d]pyrimidine] the major metabolite identification [12] was “insertion of an oxygen atom into the parent compound”.
In the case of `Cc1ccccc1Oc1ncnc2sccc12` [Compound 1b, 4-(o-Tolyloxy)thieno[2,3-d]pyrimidine], the “allosteric MRGPRX1 activator activity” value [13] is listed as “active allosteric MRGPRX1 activator”.
